# UPR CHOP act = activators of apoptotic arm of unfolded protein response (CHOP); 0.34% of 330,000 active; activation, % at 10 µM; CHO-CHOP luciferase reporter, UPR activation, luminescence; percent of tunicamycin response over DMSO baseline;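 active = at 10 µM dose, activation of 40% or more, normalized to positive control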;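 note: 100% = tunicamycin at 10 µg/mL and 0% = DMSO alone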
#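 measured by = luciferase luminescence | assay system = CHO-CHOP cells, stable luciferase reporter of PERK-eIF2a-CHOP signalling | amount = 500 reporter cells seeded per well | timing = 6 h compound exposure at 37 °C after overnight seeding | controls = positive tunicamycin 10 µg/mL, negative DMSO alone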
# Mdm2-MdmX inh = human Mdm2/MdmX binding inhibition. O15151+Q00987. SaOS-2 split-luciferase Mdm2/MdmX complementation, luminescence. inhibition, % at 8 µM. 3% of 330,000 active;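 active = inhibition of at least 50% at 8 µM in the primary screen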
# UPR XBP1 act = adaptive UPR (XBP1) activation; CHO-XBP1 luciferase reporter, IRE1-XBP1 UPR activation, luminescence; percent of tunicamycin response, DMSO as zero; activation, % at 20 µM; 0.33% of 330,000 active; AID 463104;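 active = versus positive control, 20 µM dose yields 30% or more activation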;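 note: 100% = tunicamycin at 10 µg/mL and 0% = DMSO only wells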
#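 Material: CHO cell line with stable XBP1 luciferase reporter; buffer or medium: F12 medium containing 10% fetal bovine serum; compound: single point, 20 µM final compound, 1% DMSO; incubation: 6 h treatment, 37 °C; measured by: glow luminescence from Steady-Glo reagent; evaluation: activation, % of tunicamycin; control set: tunicamycin high, DMSO low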
# ABHD5-PLIN5 inh = inhibitors of human ABHD5-perilipin-5 interaction. Split G. princeps luciferase complementation, luminescence, 4 h. inhibition, % at 4 µM. 0.78% of 360,000 active. AID 602281;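 active = inhibition above the mean inhibition across every tested compound plus 3 SD, cut at about 22% in these data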;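 note: 0% = DMSO only wells and the 100% control is not disclosed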
# Exocytosis inh = lytic granule exocytosis inhibition. TALL-104 LAMP-1 surface exposure, flow cytometry; cells stimulated with thapsigargin and PMA. inhibition, % at 10 µM. 0.66% of 360,000 active;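 active = inhibition above about 55%, limit read from the data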
# Mdm2-MdmX conf = human Mdm2/MdmX binding inhibition, confirmed; AID 489028; 55% of 10,000 active; inhibition, % at 8 µM; shares compounds with Mdm2-MdmX inh; luminescent assay; in the data active = inhibition above about 40%
# Full FLuc ctr = full-length luciferase inhibition in Mdm2/MdmX counter-screen. inhibition, % at 8 µM. SaOS-2 full-length luciferase counterscreen, luminescence. shares compounds with Mdm2-MdmX inh. 77% of 6,200 active. AID 504607;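 active = mean inhibition at 8 µM reaching about 37%, which flags the compound as non-specific, limit read from the data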;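 note: p53-null SaOS-2 cells with luciferase driven by a doxycycline-inducible promoter; compound on cells about two nights before reading with doxycycline added after day one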
# Starred values were filed as active, the others as inactive; x = no result shown; ! = a repeat was not active. Compounds with a hit are over-represented: about 4% of the library has one in this group of screens.
SMILES,UPR CHOP act,Mdm2-MdmX inh,UPR XBP1 act,ABHD5-PLIN5 inh,Exocytosis inh,Mdm2-MdmX conf,others
O=C(CCN1CCN(C(c2ccccc2)c2ccccc2)CC1)N/N=C/c1ccc(O)cc1,1.1,3.5,-2.4,10.9,12.8,x,
Cc1cccc(N2C(=O)c3cccc4c(N5CCCCC5)c([N+](=O)[O-])cc(c34)C2=O)c1C,1.6,18.4,2.4,1.9,-0.2,x,
CCOc1cc(/C=N/NC(N)=O)cc(Br)c1OCc1ccccc1,-0.2,23.4,-0.5,-11.2,-1.2,x,
O=C(NCc1ccco1)c1cnn2c(C(F)(F)F)cc(-c3ccccc3)nc12,-0.3,29.2,0.2,3.1,11.5,x,
CCCCCCCCCCCCCCCC[n+]1cccc(C(=O)N(CC)CC)c1,0.0,77.1*,-1.2,45.2*!,-2.3,66.5*,Full FLuc ctr=17.8
O[C@@H]1[C@@H](O)C=C2CCN3Cc4cc5c(cc4[C@H]1C23)OCO5 (some centres undefined),-3.0,83.6*,0.2,7.0,-1.6,75.6*,Full FLuc ctr=101.3*
COc1cccc(/C=N/NC(=O)c2c(C)nc3ccc(Cl)cn23)c1O,-1.4,68.2*,0.8,2.6,-10.2,78.3*,Full FLuc ctr=34.5
COC(=O)C(Cc1c[nH]c2ccccc12)NC(=O)C(C)C (centres undefined),-1.7,5.2,-1.9,-4.3,-0.1,x,
COC1=C(c2ccccc2)C(=O)c2ccccc2C1=O,-0.2,-13.0,-3.0,-7.4,20.7,x,
O=C(N/N=C/c1ccccc1OC(=O)c1ccc2c(c1)OCO2)c1ccccc1,0.8,-19.4,-0.5,1.8,-0.5,x,
CCOC(=O)c1ccc(NC(=S)N2CCCC(C(=O)N3CCCC3)C2)cc1 (centres undefined),1.8,24.6,-1.7,-8.2,-2.3,x,
NC(=O)c1ccc(NC(=O)C2CC2)cc1,1.6,7.9,3.4,13.7,-1.8,x,
Cc1ccc(Sc2ccc(NC(=O)CCl)cc2)cc1C,37.9,81.3*,10.6,-7.4,-3.6,27.7,
O=C(Nc1ccc(Nc2ccccc2)cc1)c1ccccc1F,6.3,-59.2,2.1,0.4,11.6,x,
CC(=O)/C(C#N)=C1\NC(=O)C(Cc2ccccc2Cl)S1 (centres undefined),-0.5,87.0*,-3.2,-11.5,-0.4,90.5*,Full FLuc ctr=30.1
CCCC(=O)C1=C(O)C(c2cccc(Oc3ccccc3)c2)CCC1=O (centres undefined),0.4,25.5,-0.2,14.2,6.4,x,
Cc1ccc(C2CC(C(F)F)n3ncc(C(=O)Nc4c(C)nn(Cc5c(F)cccc5Cl)c4C)c3N2)cc1 (centres undefined),1.5,69.9*,-1.1,4.3,15.2,25.8,
O=c1cc(-c2ccccc2)[nH]c2ccc(F)cc12,x,x,x,-1.1,41.8,x,
Cc1ccnc(N2C(=O)c3cccc4c([N+](=O)[O-])ccc(c34)C2=O)c1,1.8,100.3*,-10.2,0.0,77.3*,6.0,
CCc1cccc(N=c2c([N+](=O)[O-])nn(-c3ccc4c(c3)OCCO4)n2O)c1,11.7,73.2*,12.7,2.6,2.8,77.4*,Full FLuc ctr=62.0*
CC1CC(=O)c2c(cc3c(-c4c(O)cc(O)c5c(O)c6c(cc45)OC(C)CC6=O)c(O)cc(O)c3c2O)O1 (centres undefined),10.1,100.3*,13.6,9.9,8.0,93.2*,Full FLuc ctr=5.5
O=C(CC(C(=O)O)c1cccc(Cl)c1)c1ccccc1 (centres undefined),-2.0,18.4,2.6,-12.4,-3.8,x,
NC(=S)n1[nH]c(-c2ccc([N+](=O)[O-])cc2)c(N=Nc2cccc(Cl)c2)c1=O,0.2,96.7*,-4.2,-21.1,7.6,90.8*,Full FLuc ctr=39.8*
COc1ccc(-n2nc(C(=O)Nc3ccc(OC)c(OC)c3)c3c4ccccc4n(C)c3c2=O)cc1,2.1,75.6*,1.3,1.3,-0.7,38.3,
CC1(C)Cc2c(sc(NC(=O)c3ccc(C(=O)c4ccccc4)cc3)c2C(N)=O)C(C)(C)N1,4.5,72.8*,10.0,16.5,15.7,57.4*,Full FLuc ctr=34.2
SMILES,UPR CHOP act,Mdm2-MdmX inh,UPR XBP1 act,ABHD5-PLIN5 inh,Exocytosis inh,Mdm2-MdmX conf,others
Cc1ccc2c(c1)N(C)/C(=C/c1cccc[n+]1C)S2,-2.7,78.9*,-6.9,-0.8,-4.2,74.2*,Full FLuc ctr=64.1*
CC(C)CC(=O)O/N=C1\C(=O)N(Cc2ccc(Cl)cc2)c2ccc([N+](=O)[O-])cc21,0.6,59.5*,0.6,x,x,26.1,
O=C(Nc1cccc(C(F)(F)F)c1)/C(=C\c1ccco1)NC(=O)c1cccs1,1.6,-33.4,-0.1,2.2,-1.0,x,
C/C(=N\NC(=O)CNC(=O)C(c1ccccc1)c1ccccc1)c1ccc(C(C)(C)C)cc1,1.5,55.1*,22.0,-0.7,-3.6,13.8,
CCOCCOC(=O)Cn1cnc2scc(-c3ccc(C)cc3)c2c1=O,0.2,-0.3,1.0,6.5,0.9,x,
Cc1onc(-c2ccccc2)c1C(=O)Nc1sc2c(c1C#N)CCC(C)C2 (centres undefined),2.4,59.3*,-2.0,-5.2,5.1,54.6*,Full FLuc ctr=55.9*
CCCC1CCC(C(=O)n2nc(N)c3cc4ccc(OC)cc4nc32)CC1 (centres undefined),-1.0,34.9,0.2,4.7,-6.8,x,
COc1ccc(C(=O)COC(=O)CCN2C(=O)C3C4C=CC(C5CC45)C3C2=O)cc1 (centres undefined),0.1,3.4,-2.7,-1.4,-11.3,x,
CN(C)c1ccc(NC(=O)CSc2nc(C3CC3)nc3ccccc23)cc1,3.7,79.3*,3.6,-1.4,1.1,44.3*,Full FLuc ctr=54.2*
O=C(CSc1nc2ccccc2c(=O)n1-c1ccc(Cl)cc1)N/N=C/C=C/c1ccccc1[N+](=O)[O-],2.0,3.2,-1.9,1.3,-11.4,x,
c1ccc(C2(CN3CCNC[C@H]3Cc3cccc4ccccc34)CC2)cc1,0.9,52.8*,7.7,7.7,-6.4,38.1,Full FLuc ctr=91.0*
Cc1cc(C)nc(Nc2ccc(Cl)cc2C)n1,0.9,7.9,-1.8,-2.6,13.6,x,
COc1ccc(S(=O)(=O)N2c3ccc(F)cc3CCC2C)cc1 (centres undefined),-0.8,59.1*,21.8,-5.9,17.7,63.3*,Full FLuc ctr=97.1*
CC(=O)c1c(C)[nH]c(C(=O)Nc2cccc(S(=O)(=O)N3CCOCC3)c2)c1C,1.4,58.2*,-0.9,9.0,-8.6,34.0,Full FLuc ctr=87.2*
CCOC(=O)c1c(NC(=O)Cc2ccccc2)sc2c1CC(C)(C)NC2(C)C,0.0,36.2,3.4,9.1,5.4,x,
O=C(O)/C(CC(=O)c1ccc(Cl)cc1)=N/Nc1ccc([N+](=O)[O-])cc1[N+](=O)[O-],-0.6,7.7,-0.1,-6.2,-14.5,x,
Cc1ccnc(NC(c2cccnc2)c2ccc3cccnc3c2O)c1 (centres undefined),0.4,32.9,4.8,14.1,-0.6,x,
O=C(CN1C(=O)c2ccccc2S1(=O)=O)c1ccc(OC(F)F)cc1,-6.7,50.4*,-8.9,-2.6,-13.1,72.2*,Full FLuc ctr=76.0*
Fc1cccc(Cl)c1C1Nc2cccc3cccc(c23)N1,-0.1,32.5,-1.4,0.8,31.1,x,
Cc1c(Cl)cccc1NC(=O)Nc1cccnc1,1.8,1.1,-6.1,4.1,13.9,x,

# High-throughput results deposited in PubChem by several laboratories.
